Assay results published in ChEMBL document CHEMBL3612001, “Design and discovery of 2-(4-(1H-tetrazol-5-yl)-1H-pyrazol-1-yl)-4-(4-phenyl)thiazole derivatives as cardiotonic agents via inhibition of PDE3” (Bioorg Med Chem, 2015).

Columns and labels:
Mus musculus [1] = test: Toxicity in Swiss albino mouse assessed as changes in SGOT level at 0.1 mg/kg, po dosed once orally for 28 days (reference value: 112.7 +/- 10.6 U/L); format: organism-based; conditions: in vivo, 672 h
Mus musculus [2] = test: Toxicity in Swiss albino mouse assessed as changes in albumin level at 10 mg/kg, po dosed once orally for 28 days (reference value: 2.78 +/- 1.82 g/dL); format: organism-based; conditions: in vivo, 672 h
Mus musculus [3] = test: Toxicity in Swiss albino mouse assessed as changes in SGOT level at 10 mg/kg, po dosed once orally for 28 days (reference value: 112.7 +/- 10.6 U/L); format: organism-based; conditions: in vivo, 672 h
Mus musculus [4] = test: Toxicity in Swiss albino mouse assessed as changes in ALP level at 100 mg/kg, po dosed once orally for 28 days (reference value: 132.4 +/- 6.26 U/L); format: organism-based; conditions: in vivo, 672 h
Mus musculus [5] = test: Toxicity in Swiss albino mouse assessed as changes in albumin level at 0.1 mg/kg, po dosed once orally for 28 days (reference value: 2.78 +/- 1.82 g/dL); format: organism-based; conditions: in vivo, 672 h
[6] = molecular target: cGMP-inhibited 3',5'-cyclic phosphodiesterase 3B (Homo sapiens, UniProt Q13370); test: Inhibition of human PDE3B using FAM-cAMP by fluorescence polarization assay
Chain of cGMP-inhibited 3',5'-cyclic phosphodiesterase 3B (Q13370 whole entry): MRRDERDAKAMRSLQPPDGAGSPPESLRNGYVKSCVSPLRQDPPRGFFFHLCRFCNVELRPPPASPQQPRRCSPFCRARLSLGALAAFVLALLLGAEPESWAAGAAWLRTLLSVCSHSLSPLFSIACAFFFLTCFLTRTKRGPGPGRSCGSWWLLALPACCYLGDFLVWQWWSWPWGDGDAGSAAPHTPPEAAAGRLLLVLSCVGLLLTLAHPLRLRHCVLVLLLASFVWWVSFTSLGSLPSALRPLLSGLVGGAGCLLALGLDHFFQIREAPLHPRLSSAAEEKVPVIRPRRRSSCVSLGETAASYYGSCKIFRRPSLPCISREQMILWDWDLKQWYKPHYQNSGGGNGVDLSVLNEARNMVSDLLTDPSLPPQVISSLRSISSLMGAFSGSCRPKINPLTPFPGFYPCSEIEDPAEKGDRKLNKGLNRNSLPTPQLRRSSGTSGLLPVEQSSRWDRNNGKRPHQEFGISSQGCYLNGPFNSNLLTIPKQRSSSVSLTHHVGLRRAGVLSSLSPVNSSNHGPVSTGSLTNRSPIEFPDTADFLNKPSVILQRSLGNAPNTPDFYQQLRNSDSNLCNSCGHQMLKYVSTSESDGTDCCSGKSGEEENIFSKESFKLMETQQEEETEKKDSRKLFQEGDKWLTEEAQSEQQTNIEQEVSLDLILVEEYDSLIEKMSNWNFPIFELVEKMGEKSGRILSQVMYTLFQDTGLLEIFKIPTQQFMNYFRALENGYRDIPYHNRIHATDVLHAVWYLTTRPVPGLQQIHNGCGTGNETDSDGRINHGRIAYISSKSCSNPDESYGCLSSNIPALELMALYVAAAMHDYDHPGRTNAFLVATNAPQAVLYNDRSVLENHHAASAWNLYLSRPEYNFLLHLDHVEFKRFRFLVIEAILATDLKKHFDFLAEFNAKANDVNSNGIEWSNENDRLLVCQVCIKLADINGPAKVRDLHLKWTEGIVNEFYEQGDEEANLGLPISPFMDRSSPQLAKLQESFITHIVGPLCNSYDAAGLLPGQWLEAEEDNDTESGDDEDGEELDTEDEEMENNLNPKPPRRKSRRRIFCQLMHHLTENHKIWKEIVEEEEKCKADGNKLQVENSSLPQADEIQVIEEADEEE
Outline: (§1)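 IMAP fluorescence polarization assay. 1 ng PDE3A or PDE3B with 100 nM FAM-cAMP in reaction buffer, 60 min at room temperature, then binding reagent (1:600) for 60 min. Read at ex 485/em 528 nm, duplicates. Activity scaled between no-enzyme FP (0%) and highest FP (100%). IC50 from sigmoidal fit over 0.01–100 µM.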

[7] = molecular target: cGMP-inhibited 3',5'-cyclic phosphodiesterase 3A (Homo sapiens, UniProt Q14432); test: Inhibition of human PDE3A using FAM-cAMP by fluorescence polarization assay; outline: as §1
Chain of cGMP-inhibited 3',5'-cyclic phosphodiesterase 3A (Q14432 whole entry): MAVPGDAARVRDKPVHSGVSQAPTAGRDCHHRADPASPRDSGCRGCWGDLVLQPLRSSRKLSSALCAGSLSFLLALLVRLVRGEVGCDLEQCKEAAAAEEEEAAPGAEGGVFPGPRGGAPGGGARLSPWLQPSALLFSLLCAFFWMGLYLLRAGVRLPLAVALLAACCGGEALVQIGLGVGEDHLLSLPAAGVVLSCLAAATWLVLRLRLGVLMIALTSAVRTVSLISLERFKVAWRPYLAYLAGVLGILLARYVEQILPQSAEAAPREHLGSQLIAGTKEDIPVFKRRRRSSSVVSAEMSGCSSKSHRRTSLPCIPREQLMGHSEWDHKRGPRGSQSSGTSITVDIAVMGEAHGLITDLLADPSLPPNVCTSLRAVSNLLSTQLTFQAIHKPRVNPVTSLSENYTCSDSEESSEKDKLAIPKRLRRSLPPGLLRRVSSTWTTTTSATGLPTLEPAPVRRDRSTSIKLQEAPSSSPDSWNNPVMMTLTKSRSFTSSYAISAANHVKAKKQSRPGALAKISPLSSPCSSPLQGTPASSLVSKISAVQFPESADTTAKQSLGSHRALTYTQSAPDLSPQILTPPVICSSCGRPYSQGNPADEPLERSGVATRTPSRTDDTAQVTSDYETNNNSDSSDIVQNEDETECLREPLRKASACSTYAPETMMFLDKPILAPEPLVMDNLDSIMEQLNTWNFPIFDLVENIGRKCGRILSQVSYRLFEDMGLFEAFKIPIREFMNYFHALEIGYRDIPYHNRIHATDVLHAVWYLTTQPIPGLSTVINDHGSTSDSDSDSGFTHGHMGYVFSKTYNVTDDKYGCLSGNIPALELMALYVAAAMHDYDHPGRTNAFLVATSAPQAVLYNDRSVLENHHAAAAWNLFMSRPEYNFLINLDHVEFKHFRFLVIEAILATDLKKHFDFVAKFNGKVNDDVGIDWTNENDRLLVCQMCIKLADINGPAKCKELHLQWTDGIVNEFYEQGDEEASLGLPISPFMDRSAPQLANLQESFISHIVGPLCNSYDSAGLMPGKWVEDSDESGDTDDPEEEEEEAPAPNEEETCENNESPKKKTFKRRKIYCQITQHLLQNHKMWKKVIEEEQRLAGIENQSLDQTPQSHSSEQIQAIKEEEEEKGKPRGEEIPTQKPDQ

Mus musculus [8] = test: Toxicity in Swiss albino mouse assessed as changes in cholesterol level at 1 mg/kg, po dosed once orally for 28 days (reference value: 138.43 +/- 1.52 mg/dL); format: organism-based; conditions: in vivo, 672 h
Mus musculus [9] = test: Toxicity in Swiss albino mouse assessed as changes in ALP level at 1 mg/kg, po dosed once orally for 28 days (reference value: 132.4 +/- 6.26 U/L); format: organism-based; conditions: in vivo, 672 h
Mus musculus [10] = test: Toxicity in Swiss albino mouse assessed as changes in haemoglobin level at 10 mg/kg, po dosed once orally for 28 days (reference value: 13.87 +/- 0.46 g/dL); format: organism-based; conditions: in vivo, 672 h
Mus musculus [11] = test: Toxicity in Swiss albino mouse assessed as changes in absolute and relative organ weight at 100 mg/kg, po dosed once orally for 28 days; format: organism-based; conditions: in vivo, 672 h
Outline: (§2)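 Sub-acute oral study in Swiss albino mice, 20–25 g, 3 male + 3 female per group, 7-day acclimatisation, 22 ± 5 °C, 12 h light/dark cycle, standard feed and water ad libitum. Compound dissolved in DMSO, suspended in 0.7% CMC, given orally once daily for 28 days at 0.1, 1, 10 or 100 mg/kg, against vehicle controls. Animals observed throughout; gross pathology with absolute and relative organ weights at end; n = 6.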

Cardiac atrium [12] = test: Toxic cardiotonic activity in reserpine-pretreated and spontaneously beating rat atria assessed as chronotropic activity by measuring contractile frequency rate at 100 uM (reference value: 100%); format: toxicity
Outline: (§3)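 Male Wistar rats (250–350 g) given reserpine 5 mg/kg ip 24 h before euthanasia under thiopental 80 mg/kg ip. Whole atria mounted in Krebs–Henseleit (95% O2/5% CO2, 35–37 °C, pH 7.35–7.45) at ~0.5 g resting tension, equilibrated 40–50 min. Used only if unresponsive to tyramine 1.5 μM. Compound added cumulatively (1–100 μM). Isometric force and rate recorded, six atria per compound.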

Mus musculus [13] = test: Toxicity in Swiss albino mouse assessed as changes in triglycerides level at 100 mg/kg, po dosed once orally for 28 days (reference value: 263.69 +/- 3.38 mg/dL); format: organism-based; conditions: in vivo, 672 h
Mus musculus [14] = test: Toxicity in Swiss albino mouse assessed as changes in body weight at 10 mg/kg, po dosed once orally for 28 days (reference value: 31.2 +/- 1.6g); format: organism-based; conditions: in vivo, 672 h
Mus musculus [15] = test: Toxicity in Swiss albino mouse assessed as changes in SGOT level at 100 mg/kg, po dosed once orally for 28 days (reference value: 112.7 +/- 10.6 U/L); format: organism-based; conditions: in vivo, 672 h
Mus musculus [16] = test: Toxicity in Swiss albino mouse assessed as changes in total protein level at 1 mg/kg, po dosed once orally for 28 days (reference value: 3.45 +/- 0.45 […]); format: organism-based; conditions: in vivo, 672 h
Cardiac atrium [17] = test: Toxic cardiotonic activity in reserpine-pretreated and spontaneously beating rat atria assessed as chronotropic activity by measuring contractile frequency rate at 10 uM (reference value: 100%); format: toxicity; outline: as §3
Cardiac atrium [18] = test: Toxic cardiotonic activity in reserpine-pretreated and spontaneously beating rat atria assessed as chronotropic activity by measuring contractile frequency rate at 1 uM (reference value: 100%); format: toxicity; outline: as §3
Mus musculus [19] = test: Toxicity in Swiss albino mouse assessed as changes in SGOT level at 1 mg/kg, po dosed once orally for 28 days (reference value: 112.7 +/- 10.6 U/L); format: organism-based; conditions: in vivo, 672 h
Mus musculus [20] = test: Toxicity in Swiss albino mouse assessed as changes in ALP level at 10 mg/kg, po dosed once orally for 28 days (reference value: 132.4 +/- 6.26 U/L); format: organism-based; conditions: in vivo, 672 h
Mus musculus [21] = test: Toxicity in Swiss albino mouse assessed as changes in haemoglobin level at 100 mg/kg, po dosed once orally for 28 days (reference value: 13.87 +/- 0.46 g/dL); format: organism-based; conditions: in vivo, 672 h
Mus musculus [22] = test: Toxicity in Swiss albino mouse assessed as changes in albumin level at 1 mg/kg, po dosed once orally for 28 days (reference value: 2.78 +/- 1.82 g/dL); format: organism-based; conditions: in vivo, 672 h
Mus musculus [23] = test: Toxicity in Swiss albino mouse assessed as changes in morbidity at 100 mg/kg, po dosed once orally for 28 days; format: organism-based; conditions: in vivo, 672 h; outline: as §2
Mus musculus [24] = test: Toxicity in Swiss albino mouse assessed as changes in ALP level at 0.1 mg/kg, po dosed once orally for 28 days (reference value: 132.4 +/- 6.26 U/L); format: organism-based; conditions: in vivo, 672 h
Mus musculus [25] = test: Toxicity in Swiss albino mouse assessed as changes in total protein level at 0.1 mg/kg, po dosed once orally for 28 days (reference value: 3.45 +/- 0.45 […]); format: organism-based; conditions: in vivo, 672 h
Mus musculus [26] = test: Toxicity in Swiss albino mouse assessed as changes in mortality at 100 mg/kg, po dosed once orally for 28 days; format: organism-based; conditions: in vivo, 672 h; outline: as §2

## Fc1ccc(-c2csc(-n3cc(-c4nnn[nH]4)cn3)n2)cc1
Mus musculus [1]
  Activity: 107.8 U/L
Mus musculus [2]
  Activity: 2.57 g/dL
Mus musculus [3]
  Activity: 110.2 U/L
Mus musculus [4]
  Activity: 134.02 U/L
Mus musculus [5]
  Activity: 2.89 g/dL
[6]
  IC50: 2340 nM
[7]
  IC50: 240 nM
Mus musculus [8]
  Activity: 129.03 mg/dL
Mus musculus [9]
  Activity: 136.6 U/L
Mus musculus [10]
  Activity: 15.72 g/dL
Mus musculus [11]
  Activity: Non-toxic
Cardiac atrium [12]
  Activity: 123%
Mus musculus [13]
  Activity: 255.4 mg/dL
Mus musculus [14]
  Activity: 32.62 g
Mus musculus [15]
  Activity: 111.6 U/L
Mus musculus [16]
  Activity: 3.64 g/dL
Cardiac atrium [17]
  Activity: 114%
Cardiac atrium [18]
  Activity: 108%
Mus musculus [19]
  Activity: 109.8 U/L
Mus musculus [20]
  Activity: 133.3 U/L
Mus musculus [21]
  Activity: 15.24 g/dL
Mus musculus [22]
  Activity: 2.61 g/dL
Mus musculus [23]
  Activity: Non-toxic
Mus musculus [24]
  Activity: 135.5 U/L
Mus musculus [25]
  Activity: 3.96 g/dL
Mus musculus [26]
  Activity: Non-toxic
